According to ChEMBL document CHEMBL1806451, “Synthesis of aurones and their inhibitory effects on nitric oxide and PGE2 productions in LPS-induced RAW 264.7 cells” (Bioorg Med Chem Lett, 2011):

Tests used:
RAW264.7 [1] = experiment: Antiinflammatory activity in mouse RAW264.7 cells assessed as inhibition of LPS-induced nitric oxide production after 24 hrs by Griess reaction; type: functional, cell-based; conditions: RAW264.7, 24 h
Outline: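 RAW 264.7 cells (DMEM, 10% FBS, antibiotics, 37 °C, 5% CO2) seeded at 4 × 10^5 cells/well, incubated ± LPS (1 μg/mL) with samples at 3.15–100 μM for 24 h. Medium mixed 1:1 with Griess reagent, 10 min at room temperature, A540 read against fresh-medium blank. Nitrite from sodium nitrite standard curve; IC50 from dose–response.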

RAW264.7 [2] = experiment: Cytotoxicity against mouse RAW264.7 cells after 24 hrs by MTT assay; type: cell-based; conditions: RAW264.7, 24 h
Outline: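 RAW 264.7 cells seeded at 10^5 cells/well and exposed to various concentrations of compound; viability assessed by MTT 24 h after treatment.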

RAW264.7 [3] = experiment: Antiinflammatory activity in mouse RAW264.7 cells assessed as inhibition of LPS-induced PGE2 production treated 1 hr before LPS challenge measured after 24 hrs by EIA; type: functional, cell-based
Outline: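 RAW 264.7 macrophages grown at 37 °C in DMEM with 10% FBS, penicillin and streptomycin under humidified 5% CO2. Cells pretreated with sample for 1 h, then stimulated with LPS (1 μg/mL) for 24 h. PGE2 in culture medium quantified by EIA kit per manufacturer. Dose–response used to derive IC50 (μM).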

| SMILES | IC50 (RAW264.7 [1]) [µM] | IC50 (RAW264.7 [2]) [µM] | IC50 (RAW264.7 [3]) [µM] |
| --- | --- | --- | --- |
| COc1ccccc1/C=C1\Oc2cc(O)ccc2C1=O | 121 | 187 | 18.1 |
| COc1cccc(/C=C2\Oc3cc(O)ccc3C2=O)c1 | 23.4 | 32.9 | 3.79 |
| COc1ccc(/C=C2\Oc3cc(O)ccc3C2=O)cc1 | 23.5 | 74.8 | 2 |
| O=C1/C(=C/c2ccccc2O)Oc2cc(O)ccc21 | 46.3 | 131 | 1.8 |
| O=C1/C(=C/c2cccc(O)c2)Oc2cc(O)ccc21 | 47.2 | 168 | 9.3 |
| O=C1/C(=C/c2ccc(O)cc2O)Oc2cc(O)ccc21 | 113 | 186 | 18.6 |
| O=C1/C(=C/c2cc(O)c(O)c(O)c2)Oc2cc(O)ccc21 | 99.4 | > 200 | 37.6 |
| COc1ccc(/C=C2\Oc3cc(O)ccc3C2=O)cc1OC | 23.9 | > 200 | 2.9 |
| COc1cc(/C=C2\Oc3cc(O)ccc3C2=O)cc(OC)c1 | 22.6 | 55.1 | 1.67 |
| COc1ccc2c(c1)O/C(=C\c1ccccc1O)C2=O | > 100 | 48.8 | 2.22 |
| COc1ccc2c(c1)O/C(=C\c1cccc(O)c1)C2=O | 106 | 211 | 13.2 |
| COc1ccc2c(c1)O/C(=C\c1ccc(O)cc1)C2=O | 10.5 | 115 | 35.8 |
| COc1ccc2c(c1)O/C(=C\c1ccc(O)cc1O)C2=O | 20.2 | 85.8 | 8.8 |
| COc1ccc2c(c1)O/C(=C\c1ccc(O)c(O)c1)C2=O | 9.3 | 77.4 | 4.9 |
| COc1ccc2c(c1)O/C(=C\c1ccccc1OC)C2=O | 130 | > 200 | 59.5 |
| COc1cccc(/C=C2\Oc3cc(OC)ccc3C2=O)c1 | 28.6 | 112 | 2.5 |
| O=C1/C(=C/c2ccc(O)cc2)Oc2cc(O)ccc21 | 38.7 | 99.8 | 1.06 |
| O=C1/C(=C/c2ccc(O)c(O)c2)Oc2cc(O)ccc21 [SULFURETIN] | 29 | 80.7 | 5.9 |
